Screens as filed in PubChem BioAssay.
This is a sample that favours compounds with a hit; in the whole collection about 4% have one here.
ABHD5 PLIN5 PPI = ABHD5-PLIN5 protein interaction inhibition; Q00G26+Q8WTS1; Split G. princeps luciferase complementation, luminescence, 4 h; inhibition, % at 4 µM; hit rate 0.78% among 360,000;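 active = inhibition above the mean inhibition across every tested compound plus 3 SD, cut at about 22% in these data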
UPR CHOP act = apoptotic UPR (CHOP) activation; CHO-CHOP luciferase reporter, luminescence; percent of tunicamycin response over DMSO baseline; hit rate 0.34% among 330,000; activation, % at 10 µM;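 active = at 10 µM dose, activation of 40% or more, normalized to positive control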
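assay system = CHO CHOP reporter cells | amount = 500 CHO-CHOP cells per well | buffer or medium = F12 with 10% FBS | incubation = 16-18 h cell attachment, then 6 h compound exposure, 37 °C | detection = luminescence read with Steady-Glo | read-out = percent activation relative to tunicamycin control | controls = tunicamycin high control, DMSO low control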
Granule exo inh = lytic granule exocytosis inhibition; TALL-104 LAMP-1 surface exposure, flow cytometry; cells stimulated with thapsigargin and PMA; inhibition, % at 10 µM; hit rate 0.66% among 360,000; AID 651702;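 active = inhibition above about 55%, limit read from the data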
UPR XBP1 act = activators of adaptive arm of unfolded protein response (XBP1); CHO-XBP1 luciferase reporter, IRE1-XBP1 UPR activation, luminescence; percent of tunicamycin response, DMSO as zero; activation, % at 20 µM; hit rate 0.33% among 330,000; AID 463104;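 active = versus positive control, 20 µM dose yields 30% or more activation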
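Assay system: IRE1-XBP1 luciferase reporter CHO line. Input: 1000 cells/well. Buffer or medium: F12 with 10% serum. Doses: 20 µM, 1% DMSO. Times: overnight seeding at 37 °C, 6 h compound treatment at 37 °C. Technique: Steady-Glo luciferase glow luminescence, 10 min after reagent addition.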
Mdm2 MdmX PPI = disrupts the human Mdm2-MdmX interaction. O15151+Q00987. SaOS-2 split-luciferase Mdm2/MdmX complementation, luminescence. inhibition, % at 8 µM. hit rate 3% among 330,000. AID 485346;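 active = inhibition of at least 50% at 8 µM in the primary screen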
Target sequence (O15151 whole entry, looked up): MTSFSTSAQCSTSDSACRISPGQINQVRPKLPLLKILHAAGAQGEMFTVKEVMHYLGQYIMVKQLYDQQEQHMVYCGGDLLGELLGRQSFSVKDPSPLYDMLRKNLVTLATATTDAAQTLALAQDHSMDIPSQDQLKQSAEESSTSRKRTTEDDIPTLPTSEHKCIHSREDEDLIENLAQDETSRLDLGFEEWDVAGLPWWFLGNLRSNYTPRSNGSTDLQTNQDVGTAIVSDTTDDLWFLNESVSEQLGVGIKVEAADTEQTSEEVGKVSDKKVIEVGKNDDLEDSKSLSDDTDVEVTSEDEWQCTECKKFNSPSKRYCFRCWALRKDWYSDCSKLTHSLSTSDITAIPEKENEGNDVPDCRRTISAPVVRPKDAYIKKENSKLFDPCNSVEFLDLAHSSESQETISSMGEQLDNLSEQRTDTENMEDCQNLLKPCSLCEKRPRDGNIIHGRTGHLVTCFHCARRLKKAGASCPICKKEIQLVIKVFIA
Target sequence (Q00987 whole entry, looked up): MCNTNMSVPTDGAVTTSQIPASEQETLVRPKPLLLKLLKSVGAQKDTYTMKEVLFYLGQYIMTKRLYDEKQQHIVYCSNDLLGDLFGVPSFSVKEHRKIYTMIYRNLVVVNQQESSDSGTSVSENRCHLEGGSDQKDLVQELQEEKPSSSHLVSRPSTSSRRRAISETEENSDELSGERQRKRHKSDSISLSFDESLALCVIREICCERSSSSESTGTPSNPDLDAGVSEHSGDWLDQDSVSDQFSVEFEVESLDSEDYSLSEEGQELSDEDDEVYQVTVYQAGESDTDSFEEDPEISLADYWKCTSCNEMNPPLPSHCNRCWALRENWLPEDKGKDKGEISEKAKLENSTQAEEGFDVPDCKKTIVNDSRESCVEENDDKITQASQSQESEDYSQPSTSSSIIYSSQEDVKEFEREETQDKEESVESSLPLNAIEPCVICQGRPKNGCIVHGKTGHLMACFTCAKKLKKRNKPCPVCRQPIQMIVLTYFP
Mdm2-MdmX conf = confirmation of human Mdm2/MdmX interaction inhibitors; shares compounds with Mdm2 MdmX PPI; inhibition, % at 8 µM; Mdm2-MdmX binding, luminescent assay; hit rate 55% among 10,000; in the data active = inhibition above about 40%
Full FLuc ctr = counter-screen for Mdm2/MdmX inhibitors: full-length luciferase | shares compounds with Mdm2 MdmX PPI | AID 504607 | hit rate 77% among 6,200 | inhibition, % at 8 µM | SaOS-2 full-length luciferase counterscreen, luminescence;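 active = mean inhibition at 8 µM reaching about 37%, which flags the compound as non-specific, limit read from the data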;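 note: p53-null SaOS-2 cells with luciferase driven by a doxycycline-inducible promoter; compound on cells about two nights before reading with doxycycline added after day one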
Of the large screens only hits and unclear results are named; the others gave an inactive call (follow-up assays come after a bar, where shown); ! = a repeat was not active.

O=C(O)c1cn(-c2ccccc2)nc1-c1ccncc1	none
Cc1ccc(C(=O)c2cc([N+](=O)[O-])ccc2N2CCCCC2)cc1C	Mdm2 MdmX PPI 64 | Mdm2-MdmX conf 58 | Full FLuc ctr 60
COc1ccc(-n2ncc3c(N4CCN(c5cccc(C)c5C)CC4)ncnc32)cc1	Mdm2 MdmX PPI 76.7 | Mdm2-MdmX conf inactive
CCNc1cc(N2CCCC2)ccc1[N+](=O)[O-]	Mdm2 MdmX PPI 51.1 | Mdm2-MdmX conf inactive
Cc1cccc2nc(-c3ccco3)c(Nc3ccccc3)n12	none
CCN(CC)CCN1c2ccccc2Sc2ccccc21	none
COC(=O)c1ccc(-n2c(C)cc(C(=O)COC(=O)C3=COCCO3)c2C)cc1	none
Cc1cc(C)n2c(Nc3c(C)cccc3C)c(-c3ccccn3)nc2n1	none (no result: UPR CHOP act, UPR XBP1 act, Mdm2 MdmX PPI)
Cc1ccnc(NC(=O)C2(c3cccs3)CCOCC2)c1	none
CCOc1cc(N2CCOCC2)c(OCC)cc1NC(=O)c1[nH]c(C)c(C(C)=O)c1C	Mdm2 MdmX PPI 56.5 | Mdm2-MdmX conf inactive | Full FLuc ctr 86.3
O=C(COc1ccc2ccc(=O)oc2c1)Nc1cccnc1	none
CC(C)(CO)NCc1c(OCc2ccc(Cl)cc2)ccc2ccccc12	Mdm2 MdmX PPI 55 | Mdm2-MdmX conf inactive
CC1CNCCN1S(=O)(=O)c1cccc2cnccc12 (stereo not given)	Mdm2 MdmX PPI 55! | Mdm2-MdmX conf inactive
CS(=O)(=O)N1c2ccccc2[C@]2([C@@]34C[C@H]5C(=O)N[C@@H](Cc6ccccc6)C(=O)N5[C@@H]3N(S(C)(=O)=O)c3ccccc34)C[C@H]3C(=O)N[C@@H](Cc4ccccc4)C(=O)N3[C@H]12	none (no result: ABHD5 PLIN5 PPI, Granule exo inh)
CCN1CCCC1CN(Cc1cc2ccc(C)cc2[nH]c1=O)C(=S)Nc1ccc(F)cc1 (stereo not given)	Mdm2 MdmX PPI 60 | Mdm2-MdmX conf inactive | Full FLuc ctr 63
COc1ccc(C(NC(=O)c2cc(OC)ccc2OC)c2ccccc2)cc1 (stereo not given)	none
Cc1cc(SCC(=O)Nc2ccc3[nH]c(=O)[nH]c3c2)nc2ccccc12	Mdm2 MdmX PPI 87.5 | Mdm2-MdmX conf inactive
Cc1cccc(N/N=C/c2ccc(O)c(O)c2O)c1	none
N=c1oc2cc(O)ccc2cc1C(=O)Nc1ccc(F)cc1	none
C[C@H]1CN([C@@H](C)CO)C(=O)c2c(c3ccccc3n2C)-c2ccccc2CO[C@H]1CN(C)C(=O)[C@@H]1CCCN1C	none (no result: UPR CHOP act, UPR XBP1 act, Mdm2 MdmX PPI)
Cc1cc2cc(CN(CC3CCCO3)C(=S)Nc3ccccc3)c(=O)[nH]c2cc1C (stereo not given)	Mdm2 MdmX PPI 67 | Mdm2-MdmX conf 56 | Full FLuc ctr 59
O=C(Cc1nc2ccccc2[nH]1)c1cccc([N+](=O)[O-])c1	Mdm2 MdmX PPI 87 | Mdm2-MdmX conf 77 | Full FLuc ctr 39
Cc1cccc(-c2cc3nc(C)cc(NCCCN(C)C)n3n2)c1	Mdm2 MdmX PPI 65 | Mdm2-MdmX conf inactive
Cc1ccc(C(C)NC(=O)c2ccc3c(c2)OCO3)cc1C (stereo not given)	none
CCn1c(-c2ccc(-c3ccccc3)cc2)c[nH]c1=S	none
CCC(=O)c1ccc(O)c(CC=C(C)C)c1	Mdm2 MdmX PPI 57 | Mdm2-MdmX conf 44 | Full FLuc ctr 42
CCn1nccc1C(=O)NC1=C(C#N)CCC1	none
Cc1ccccc1Nc1c(-c2ccncc2)nc2ccc(Cl)cn12	Mdm2 MdmX PPI 75 | Mdm2-MdmX conf 49 | Full FLuc ctr 71
Cc1cc(N2CCN(c3ccccc3)CC2)nc(NCc2ccccc2)n1	Mdm2 MdmX PPI 76 | Mdm2-MdmX conf inactive
O=C(c1ccc(Cl)c(Cl)c1)N1CCC(=O)N(C(COCc2cccc(Cl)c2)Cc2ccccc2)CC1 (stereo not given)	Mdm2 MdmX PPI 54.2 | Mdm2-MdmX conf inactive
Clc1ccc(N2CCN(c3ncnc4c3oc3ccccc34)CC2)cc1	Mdm2 MdmX PPI 58 | Mdm2-MdmX conf inactive
CCc1ccc2c(c1)C1(NN=C(c3ccc(C)cc3)S1)C(=O)N2 (stereo not given)	Mdm2 MdmX PPI 74 | Mdm2-MdmX conf 68 | Full FLuc ctr 63
Cc1cccc(N(Cc2ccccc2)C(=O)c2ccc(C)c(S(=O)(=O)N3CCOCC3)c2)c1	none
O=C(Oc1c(-c2ccccc2)oc2ccccc2c1=O)c1ccccc1	Mdm2 MdmX PPI 85 | Mdm2-MdmX conf 61 | Full FLuc ctr inactive
N#C/C(=C/c1ccc(-c2ccccc2)o1)c1nc(-c2cccs2)cs1	none (no result: UPR CHOP act, UPR XBP1 act, Mdm2 MdmX PPI)
CC(=O)N(C)C1=C(N2CCOCC2)C(=O)c2ccccc2C1=O	Mdm2 MdmX PPI 82 | Mdm2-MdmX conf 86 | Full FLuc ctr 48
O=C1CCCC[C@@H](O)[C@H](O)C[C@H](c2ccccc2)O1	none (no result: UPR CHOP act, UPR XBP1 act, Mdm2 MdmX PPI)
COc1ccc(C2NC(=O)NC3=C2CCc2ccccc23)cc1 (stereo not given)	Mdm2 MdmX PPI 54.7 | Mdm2-MdmX conf 45.9 | Full FLuc ctr 83.0
Cc1ccc(S(=O)(=O)N2CCC(C(=O)OCC(=O)N(CC(C)C)C3CCS(=O)(=O)C3)CC2)cc1C (stereo not given)	none
COc1cccc(-c2nc(-c3ccccn3)no2)c1	Mdm2 MdmX PPI 55 (no result: ABHD5 PLIN5 PPI, Granule exo inh) | Mdm2-MdmX conf inactive | Full FLuc ctr 57
Cc1cccc(COC(=O)Nc2ccc(NC(=O)c3ccccc3Cl)cc2)c1	none
CSc1ccc(COC(=O)c2cc([N+](=O)[O-])ccc2N2CCOCC2)cc1	Mdm2 MdmX PPI 61 | Mdm2-MdmX conf 77 | Full FLuc ctr 113
CCOC(=O)N1CCN(C(=O)c2ccc3c(Cl)c4c(nc3c2)CCCC4)CC1	none
O=C(Nc1ccccc1N1CCCCC1)c1ccc(-c2cc(Cl)ccc2Cl)o1	Mdm2 MdmX PPI 50 | Mdm2-MdmX conf inactive
COc1ccc(C(=O)c2cc([N+](=O)[O-])ccc2N2CCCC2)cc1	Mdm2 MdmX PPI 50 | Mdm2-MdmX conf 64 | Full FLuc ctr 53
CC(=O)NC(c1ccccc1)c1cc(Cl)c2cccnc2c1O (stereo not given)	Mdm2 MdmX PPI 76.8 | Mdm2-MdmX conf 64.5 | Full FLuc ctr inactive
c1ccc(CN2CCC(Nc3nc(-c4ccccc4)nc4ccccc34)CC2)cc1	Mdm2 MdmX PPI 83 | Mdm2-MdmX conf inactive | Full FLuc ctr 85
COc1ccc(-c2cc(=O)[nH]c3ccccc23)cc1	Mdm2 MdmX PPI 57.7 | Mdm2-MdmX conf inactive
O=C(OCn1nnc2ccccc2c1=O)c1cccs1	none
O=S1(=O)N=C2CCCCCN2C(c2ccc(Cl)cc2)N1 (stereo not given)	none
Nc1nc(N)c2cc(Sc3ccc4ccccc4c3)ccc2n1	Mdm2 MdmX PPI 100 | Mdm2-MdmX conf 62 | Full FLuc ctr 38
